Data on three compounds can be found in ChEMBL document CHEMBL3774372, “Design, physico-chemical properties and biological evaluation of some new N-[(phenoxy)alkyl]- and N-{2-[2-(phenoxy)ethoxy]ethyl}aminoalkanols as anticonvulsant agents” (Bioorg Med Chem, 2016).

What is called MRT is the average time that molecules of a dose stay in the body. Broadly, the bioavailability is the share of a dose that reaches the circulation, judged against a reference dose that is usually intravenous. The low end stands for poor availability, the high end for good availability. One may read the AUC as the area under the concentration-time curve, a measure of exposure. A high value points to more exposure. A word on the Tmax: it is the time at which the peak concentration occurs. Broadly, the Cmax is the peak of the concentration-time curve. As a reminder, the ED50 is the midpoint of the dose-response relation. As a reminder, the inhibition in vivo is the percentage by which the read-out fell short of the control. The half-life is the time in which the quantity being followed falls by half. The low end stands for rapid decline, the high end for slow decline. What is called AUC(0-inf) is the area under the concentration-time curve extrapolated to infinity. High values mean more exposure, low ones less exposure.

Data set [1] has as its system Rattus norvegicus. As to the kind of experiment: Anticonvulsant activity in pilocarpine-induced status epilepticus Sprague-Dawley rat model at 30 mg/kg, ip after […] during post stage 3 seizure. It counts as functional, organism-based.
Data set [2] deals with Rattus norvegicus. As to the kind of experiment: Anticonvulsant activity in rat assessed as protection against maximal electric shock-induced seizures at 30 mg/kg, ip measured after 4 hrs. The class given is functional, organism-based. In outline:
(§1)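 Rats dosed ip or orally as 0.5% methylcellulose suspension; maximal electroshock at listed time. Protection = abolition of hindlimb tonic extension; 4 rats per group, scored protected/tested.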

Data set [3] deals with Rattus norvegicus. The data set can be described thus: Anticonvulsant activity in rat assessed as protection against maximal electric shock-induced seizures at 30 mg/kg, ip measured after 2 hrs. The class given is functional, organism-based. The method, boiled down: as §1
In data set [4] the test system is Rattus norvegicus. The data set can be described thus: Anticonvulsant activity in rat assessed as protection against maximal electric shock-induced seizures at 30 mg/kg, po measured after 2 hrs. It counts as functional, organism-based. The method, boiled down: as §1
The test system of data set [5] is Mus musculus. As to the kind of experiment: Anticonvulsant activity in mouse assessed as protection against 6 Hz psychomotor seizure at 20 mg/kg, ip after 2 hrs. The class given is functional, organism-based. In outline:
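Suspension in 0.5% methylcellulose given ip to mice; corneal stimulation with 0.2 ms monopolar rectangular pulses at 6 Hz for 3 s from a constant current device, mice restrained then released to observation cage. Protected if normal exploratory behaviour resumed within 10 s of stimulation. Scored as protected/tested, 4 mice per group.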

Data set [6] relates to Rattus norvegicus. As to the kind of experiment: Anticonvulsant activity in rat assessed as protection against maximal electric shock-induced seizures at 30 mg/kg, ip measured after […]. The class given is functional, organism-based.
For data set [7], the system named is Rattus norvegicus. As to the kind of experiment: Anticonvulsant activity in rat assessed as protection against maximal electric shock-induced seizures at 30 mg/kg, po measured after 1 hr. The class given is functional, organism-based. In outline:
as §1

Data set [8] in a line: MRT in CD1 mouse brain at 12.92 mg/kg, ip measured up to 240 mins by LC/ESI-MS/MS analysis. It counts as ADME, organism-based.
The test system of data set [9] is Vibrio harveyi. As to the kind of experiment: Antimutagenic activity against Vibrio harveyi BB7X assessed as inhibition of NQNO-induced mutagenicity after 48 hrs. It counts as functional. The method, boiled down:
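V. harveyi cultures grown exponentially to A600 0.1 at 30 °C, exposed to test compound for 15 min, then to NQNO, and grown on to A600 0.3–0.4. 5 × 10⁶ cells plated on BOSS agar with neomycin (100, final). Neomycin-resistant colonies counted after 48 h at 30 °C. Result given as % inhibition of NQNO mutagenicity; three independent repeats.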

Data set [10] is described as follows: Absolute bioavailability in CD1 mouse plasma at 12.92 mg/kg, ip measured up to 240 mins by LC/ESI-MS/MS analysis. It counts as ADME, organism-based.
The nature of data set [11]: Absolute bioavailability in CD1 mouse plasma at 12.92 mg/kg, ig measured up to 240 mins by LC/ESI-MS/MS analysis. The class given is ADME, organism-based. The following applies: po.
The test system of data set [12] is Mus musculus. As to the kind of experiment: AUC (0 to infinity) in CD1 mouse plasma at 1 mg/kg, iv measured up to 240 mins by LC/ESI-MS/MS analysis. It counts as ADME, organism-based. The following applies: in vivo, 4 h. Set-up: dose 1 mg/kg, time infinity, route intravenous.
Data set [13] can be described thus: Tmax in CD1 mouse brain at 12.92 mg/kg, ig measured up to 240 mins by LC/ESI-MS/MS analysis. The following applies: po. It counts as ADME, organism-based.
The test system of data set [14] is Mus musculus. As to the kind of experiment: Cmax in CD1 mouse plasma at 12.92 mg/kg, ip measured up to 240 mins by LC/ESI-MS/MS analysis. The following applies: in vivo, 4 h. Set-up: dose 12.92 mg/kg, route intraperitoneal. It counts as ADME, organism-based.
Data set [15] can be described thus: Ratio of drug level in brain to plasma in CD1 mouse at 1 mg/kg, iv administered as single dose measured after 5 mins by LC/ESI-MS/MS analysis. It counts as ADME, organism-based. Conditions: brain and plasma, read-out: BPR.
Data set [16] in a line: Ratio of drug level in brain to plasma in CD1 mouse at 12.92 mg/kg, ig administered as single dose measured after 30 mins by LC/ESI-MS/MS analysis. It counts as ADME, organism-based. Conditions: brain and plasma, po, read-out: BPR.
Data set [17] relates to Mus musculus. As to the kind of experiment: Anticonvulsant activity in ip dosed mouse assessed as protection against subcutaneous pentylenetetrazol-induced seizures measured after […]. The class given is functional.
Data set [18] deals with Mus musculus. The data set can be described thus: Neurotoxicity in mouse at 30 mg/kg, ip after 4 hrs by rotarod test. Conditions: in vivo. It counts as toxicity, organism-based. In outline:
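Mice were dosed ip with compound suspended in 0.5% methylcellulose. Rotarod: a 1 in. knurled rod turning at 6 rpm. Neurotoxicity was scored as failure to stay on the rod for at least 1 min in each of three trials. Results are given as the number of animals affected out of the number tested.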

The subject of data set [19] is Mus musculus. As to the kind of experiment: Analgesic activity in mouse assessed as reduction in AUC of formalin-induced licking time during inflammatory phase at 13 mg/kg, ip relative to control. The class given is functional. In outline:
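Formalin injected into a mouse hindlimb; total licking time taken as pain intensity. Compound given ip at 13 mg/kg as a suspension in 0.5% methylcellulose; vehicle-only animals served as controls.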

Data set [20] is described as follows: in vitro. Conditions: mouse, liver microsomes. In general terms: Liver microsomes are a subcellular fraction often used to study metabolism.
Data set [21] has as its system Mus musculus. The data set can be described thus: Tmax in CD1 mouse plasma at 12.92 mg/kg, ig measured up to 240 mins by LC/ESI-MS/MS analysis. Conditions: in vivo, po, 4 h. It counts as ADME, organism-based.
Data set [22] can be described thus: Ratio of drug level in brain to plasma in CD1 mouse at 1 mg/kg, iv administered as single dose measured after 15 mins by LC/ESI-MS/MS analysis. It counts as ADME, organism-based. Conditions: brain and plasma, read-out: BPR.
Data set [23] in a line: Cmax in CD1 mouse brain at 12.92 mg/kg, ig measured up to 240 mins by LC/ESI-MS/MS analysis. The class given is ADME, organism-based. Further details: dose 12.92 mg/kg, route […]. Conditions: po.
For data set [24], the system named is Vibrio harveyi. As to the kind of experiment: Mutagenicity in Vibrio harveyi BB7X assessed as number of colonies after 48 hrs (reference value: 15 to 16 no_unit). The class given is ADME, organism-based. Conditions: in vivo. In outline:
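Vibrio harveyi mutagenicity test: test compound was added to exponentially growing cultures (A600 = 0.1, 30 °C) and grown to OD600 0.3–0.4. Then 5 × 10^6 cells were plated on BOSS agar with neomycin (final 100 µg/mL) and incubated 48 h at 30 °C. Neomycin-resistant colonies were counted. Triplicate; controls were water, DMSO and NQNO 40 ng/mL.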

The test system of data set [25] is Rattus norvegicus. As to the kind of experiment: Toxicity in pilocarpine-induced status epilepticus Sprague-Dawley rat model assessed as average weight change at 100 mg/kg, ip measured 24 hrs post first stage 3 seizure. It counts as organism-based. Conditions: in vivo.
The subject of data set [26] is Mus musculus. As to the kind of experiment: AUC (0 to infinity) in CD1 mouse plasma at 12.92 mg/kg, ig measured up to 240 mins by LC/ESI-MS/MS analysis. It counts as ADME, organism-based. Set-up: dose 12.92 mg/kg, time infinity, route […]. Conditions: in vivo, po, 4 h.
The nature of data set [27]: Ratio of drug level in brain to plasma in CD1 mouse at 12.92 mg/kg, ip administered as single dose measured after 240 mins by LC/ESI-MS/MS analysis. The following applies: brain and plasma, read-out: BPR. It counts as ADME, organism-based.
In data set [28] the test system is Mus musculus. The data set can be described thus: Initial plasma concentration in CD1 mouse at 1 mg/kg, iv measured up to 240 mins by LC/ESI-MS/MS. It counts as ADME, organism-based. Conditions: in vivo, 4 h.
Data set [29] in a line: AUC (0 to infinity) in CD1 mouse brain at 12.92 mg/kg, ig measured up to 240 mins by LC/ESI-MS/MS analysis. It counts as ADME, organism-based. The following applies: po. Further details: dose 12.92 mg/kg, route […], time infinity.
Data set [30] is described as follows: Ratio of drug level in brain to plasma in CD1 mouse at 12.92 mg/kg, ig administered as single dose measured after 60 mins by LC/ESI-MS/MS analysis. The class given is ADME, organism-based. The following applies: brain and plasma, po, read-out: BPR.
Data set [31] relates to Mus musculus. The data set can be described thus: Half life in CD1 mouse plasma at 12.92 mg/kg, ig measured up to 240 mins by LC/ESI-MS/MS analysis. The class given is ADME, organism-based. The following applies: in vivo, po, 4 h.

The source made the active and inactive calls. No cut-off for these calls is given here.

On to `Cc1cccc(C)c1OCCOCCN[C@H](C)CO`, for which the result in data set [1] was inactive.
On to `Cc1cccc(C)c1OCCOCCN[C@@H](C)CO`, for which the outcome in data set [2], in [3], in data set [4], in data set [5] and in data set [7] was inactive. Also, the outcome in [6] was Active.
Regarding `Cc1cccc(C)c1OCCOCCN[C@H](C)CO.Cl`, the MRT in data set [8] is 83.1 min. In data set [9], the “inhibition (INH)” value was 7%. For the same compound, the results for the bioavailability in data set [10] and in [11] were 6.78% and 2.98%, respectively. The AUC came out at 1.03 µg·h/mL in [12] and 0.396 µg·h/mL in data set [26]. Further, the time to peak (Tmax) in data set [13] and in data set [21] was 5 min in each case. Also, the Cmax in data set [14] came out at 1190 ng/mL; in data set [23], 1640 ng/mL. For the same compound, the Kp at 5 min in data set [15] is 5.27. Also, the Kp at 0.5 h in data set [16] is 2.12. Besides, the ED50 in data set [17] is > 45 mg/kg. In addition, the Activity entry in data set [18] is given as “Non-toxic”; in data set [24], 25; in data set [25], 17.5 g. In addition, in data set [19], the inhibition in vivo at 13 mg/kg amounted to 81.1%. This compound also returned a half-life at 20 µM in data set [20] of 37 min. Moreover, the Kp at […] in [22] was found to be 5.36. Moreover, in data set [27], the Kp at 4 h is 1.94. In data set [28], this compound gave a C0 of 2200 ng/mL. The same compound showed an AUC(0-inf) in data set [29] of 1220 µg·h/mL. Besides, in data set [30], the Kp at 1 h worked out at 5.95. This compound also had a t1/2 in data set [31] of 29.1 min.
